Source: ChEMBL document CHEMBL5058577, “EUbOPEN Chemogenomics Library 2 (Multiplex)” (2022)

Tested on: U2OS
Test: Multiplex assay against U2OS
Type: toxicity, cell-based
Conditions: human
Summary of the method: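 On a CQ1 microscope at 37°C and 5% CO2, live cells were imaged after compound addition. They had been stained at seeding with Hoechst33342, BioTracker Green Microtubule Cytoskeleton Dye, MitoTracker Red and Annexin V Alexa Fluor 680. CellPathfinder machine-learning gating assigned cells to Hoechst high-intensity objects or normal cells, normal cells to healthy, pyknosed or fragmented nuclei, and pyknosed cells to mitotic or apoptotic. Tubulin, mitochondrial-mass and membrane-permeability phenotypes are per cents of healthy-nucleus cells.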

[1] = 12 h, 1 µM, compound concentration 1 uM, replicate 1
[2] = 12 h, 1 µM, compound concentration 1 uM, replicate 2
[3] = 12 h, 10 µM, compound concentration 10 uM, replicate 1
[4] = 12 h, 10 µM, compound concentration 10 uM, replicate 2
[5] = 24 h, 1 µM, compound concentration 1 uM, replicate 1
[6] = 24 h, 1 µM, compound concentration 1 uM, replicate 2
[7] = 24 h, 10 µM, compound concentration 10 uM, replicate 1
[8] = 24 h, 10 µM, compound concentration 10 uM, replicate 2
[9] = 48 h, 1 µM, compound concentration 1 uM, replicate 1
[10] = 48 h, 1 µM, compound concentration 1 uM, replicate 2
[11] = 48 h, 10 µM, compound concentration 10 uM, replicate 1
[12] = 48 h, 10 µM, compound concentration 10 uM, replicate 2

**Q.** Which “Population Apoptotic (%)” value [1] does the source give for Cl.Cl.OCCOCCN1CCN(C(c2ccccc2)c2ccc(Cl)cc2)CC1 (stereo not drawn) [HYDROXYZINE HYDROCHLORIDE] here?
**A.** 60%

**Q.** What about the “Population Fragmented Nuclei (%)” value [1] of the same molecule?
**A.** 29%

**Q.** And the “Population Healthy Nuclei (%)” value [1]?
**A.** 61%

**Q.** And the “Population Hoechst High Intensity Objects (%)” value [1]?
**A.** 0%

**Q.** What about the “Population Membrane Permeable-Phenotype (%)” value [1] of the same molecule?
**A.** 11%

**Q.** What about the “Population Mitochondria Different-Phenotype (%)” value [1] of the same molecule?
**A.** 4%

**Q.** And the “Population Mitotic Cells (%)” value [1]?
**A.** 40%

**Q.** What about the “Population Normal (%)” value [1] of the same molecule?
**A.** 99%

**Q.** And the “Population Pyknosed Nuclei (%)” value [1]?
**A.** 9%

**Q.** What about the “Population Tubulin-Different-Phenotype (%)” value [1] of the same molecule?
**A.** 7%

**Q.** And the “Total Cell Count” value [1]?
**A.** 208

**Q.** And the “Population Apoptotic (%)” value [2]?
**A.** 80%

**Q.** What about the “Population Fragmented Nuclei (%)” value [2] of the same molecule?
**A.** 13%

**Q.** And the “Population Healthy Nuclei (%)” value [2]?
**A.** 78%

**Q.** What about the “Population Hoechst High Intensity Objects (%)” value [2] of the same molecule?
**A.** 1%

**Q.** What about the “Population Membrane Permeable-Phenotype (%)” value [2] of the same molecule?
**A.** 9%

**Q.** What about the “Population Mitochondria Different-Phenotype (%)” value [2] of the same molecule?
**A.** 6%

**Q.** What about the “Population Mitotic Cells (%)” value [2] of the same molecule?
**A.** 20%

**Q.** What about the “Population Normal (%)” value [2] of the same molecule?
**A.** 98%

**Q.** And the “Population Pyknosed Nuclei (%)” value [2]?
**A.** 7%

**Q.** What about the “Population Tubulin-Different-Phenotype (%)” value [2] of the same molecule?
**A.** 8%

**Q.** What about the “Total Cell Count” value [2] of the same molecule?
**A.** 139

**Q.** What about the “Population Apoptotic (%)” value [3] of the same molecule?
**A.** 58%

**Q.** What about the “Population Fragmented Nuclei (%)” value [3] of the same molecule?
**A.** 20%

**Q.** What about the “Population Healthy Nuclei (%)” value [3] of the same molecule?
**A.** 66%

**Q.** What about the “Population Hoechst High Intensity Objects (%)” value [3] of the same molecule?
**A.** 1%

**Q.** What about the “Population Membrane Permeable-Phenotype (%)” value [3] of the same molecule?
**A.** 9%

**Q.** And the “Population Mitochondria Different-Phenotype (%)” value [3]?
**A.** 10%

**Q.** And the “Population Mitotic Cells (%)” value [3]?
**A.** 41%

**Q.** What about the “Population Normal (%)” value [3] of the same molecule?
**A.** 98%

**Q.** And the “Population Pyknosed Nuclei (%)” value [3]?
**A.** 13%

**Q.** What about the “Population Tubulin-Different-Phenotype (%)” value [3] of the same molecule?
**A.** 6%

**Q.** And the “Total Cell Count” value [3]?
**A.** 316

**Q.** What about the “Population Apoptotic (%)” value [4] of the same molecule?
**A.** 88%

**Q.** What about the “Population Fragmented Nuclei (%)” value [4] of the same molecule?
**A.** 26%

**Q.** And the “Population Hoechst High Intensity Objects (%)” value [4]?
**A.** 2%

**Q.** What about the “Population Membrane Permeable-Phenotype (%)” value [4] of the same molecule?
**A.** 5%

**Q.** What about the “Population Mitochondria Different-Phenotype (%)” value [4] of the same molecule?
**A.** 7%

**Q.** And the “Population Mitotic Cells (%)” value [4]?
**A.** 11%

**Q.** What about the “Population Normal (%)” value [4] of the same molecule?
**A.** 97%

**Q.** What about the “Population Pyknosed Nuclei (%)” value [4] of the same molecule?
**A.** 6%

**Q.** And the “Population Tubulin-Different-Phenotype (%)” value [4]?
**A.** 7%

**Q.** What about the “Total Cell Count” value [4] of the same molecule?
**A.** 141

**Q.** What about the “Population Apoptotic (%)” value [5] of the same molecule?
**A.** 96%

**Q.** And the “Population Fragmented Nuclei (%)” value [5]?
**A.** 25%

**Q.** What about the “Population Healthy Nuclei (%)” value [5] of the same molecule?
**A.** 63%

**Q.** And the “Population Hoechst High Intensity Objects (%)” value [5]?
**A.** 1%

**Q.** And the “Population Membrane Permeable-Phenotype (%)” value [5]?
**A.** 8%

**Q.** And the “Population Mitochondria Different-Phenotype (%)” value [5]?
**A.** 4%

**Q.** What about the “Population Mitotic Cells (%)” value [5] of the same molecule?
**A.** 4%

**Q.** And the “Population Normal (%)” value [5]?
**A.** 98%

**Q.** And the “Population Pyknosed Nuclei (%)” value [5]?
**A.** 10%

**Q.** What about the “Population Tubulin-Different-Phenotype (%)” value [5] of the same molecule?
**A.** 7%

**Q.** And the “Total Cell Count” value [5]?
**A.** 232

**Q.** What about the “Population Apoptotic (%)” value [6] of the same molecule?
**A.** 77%

**Q.** What about the “Population Fragmented Nuclei (%)” value [6] of the same molecule?
**A.** 9%

**Q.** And the “Population Healthy Nuclei (%)” value [6]?
**A.** 77%

**Q.** What about the “Population Hoechst High Intensity Objects (%)” value [6] of the same molecule?
**A.** 2%

**Q.** And the “Population Membrane Permeable-Phenotype (%)” value [6]?
**A.** 5%

**Q.** And the “Population Mitochondria Different-Phenotype (%)” value [6]?
**A.** 1%

**Q.** And the “Population Mitotic Cells (%)” value [6]?
**A.** 22%

**Q.** And the “Population Normal (%)” value [6]?
**A.** 97%

**Q.** What about the “Population Pyknosed Nuclei (%)” value [6] of the same molecule?
**A.** 12%

**Q.** What about the “Population Tubulin-Different-Phenotype (%)” value [6] of the same molecule?
**A.** 1%

**Q.** And the “Total Cell Count” value [6]?
**A.** 148

**Q.** What about the “Population Apoptotic (%)” value [7] of the same molecule?
**A.** 73%

**Q.** And the “Population Fragmented Nuclei (%)” value [7]?
**A.** 23%

**Q.** What about the “Population Healthy Nuclei (%)” value [7] of the same molecule?
**A.** 63%

**Q.** What about the “Population Hoechst High Intensity Objects (%)” value [7] of the same molecule?
**A.** 2%

**Q.** What about the “Population Membrane Permeable-Phenotype (%)” value [7] of the same molecule?
**A.** 10%

**Q.** And the “Population Mitochondria Different-Phenotype (%)” value [7]?
**A.** 8%

**Q.** And the “Population Mitotic Cells (%)” value [7]?
**A.** 26%

**Q.** What about the “Population Normal (%)” value [7] of the same molecule?
**A.** 97%

**Q.** And the “Population Pyknosed Nuclei (%)” value [7]?
**A.** 12%

**Q.** And the “Population Tubulin-Different-Phenotype (%)” value [7]?
**A.** 4%

**Q.** And the “Total Cell Count” value [7]?
**A.** 359

**Q.** What about the “Population Apoptotic (%)” value [8] of the same molecule?
**A.** 61%

**Q.** What about the “Population Fragmented Nuclei (%)” value [8] of the same molecule?
**A.** 31%

**Q.** What about the “Population Healthy Nuclei (%)” value [8] of the same molecule?
**A.** 60%

**Q.** And the “Population Membrane Permeable-Phenotype (%)” value [8]?
**A.** 12%

**Q.** And the “Population Mitochondria Different-Phenotype (%)” value [8]?
**A.** 13%

**Q.** What about the “Population Mitotic Cells (%)” value [8] of the same molecule?
**A.** 38%

**Q.** What about the “Population Pyknosed Nuclei (%)” value [8] of the same molecule?
**A.** 7%

**Q.** What about the “Population Tubulin-Different-Phenotype (%)” value [8] of the same molecule?
**A.** 9%

**Q.** And the “Total Cell Count” value [8]?
**A.** 168

**Q.** And the “Population Apoptotic (%)” value [9]?
**A.** 89%

**Q.** What about the “Population Fragmented Nuclei (%)” value [9] of the same molecule?
**A.** 24%

**Q.** What about the “Population Healthy Nuclei (%)” value [9] of the same molecule?
**A.** 62%

**Q.** What about the “Population Hoechst High Intensity Objects (%)” value [9] of the same molecule?
**A.** 2%

**Q.** What about the “Population Membrane Permeable-Phenotype (%)” value [9] of the same molecule?
**A.** 4%

**Q.** And the “Population Mitochondria Different-Phenotype (%)” value [9]?
**A.** 3%

**Q.** What about the “Population Mitotic Cells (%)” value [9] of the same molecule?
**A.** 10%

**Q.** And the “Population Normal (%)” value [9]?
**A.** 97%

**Q.** What about the “Population Pyknosed Nuclei (%)” value [9] of the same molecule?
**A.** 13%

**Q.** And the “Population Tubulin-Different-Phenotype (%)” value [9]?
**A.** 4%

**Q.** And the “Total Cell Count” value [9]?
**A.** 300

**Q.** And the “Population Apoptotic (%)” value [10]?
**A.** 90%

**Q.** What about the “Population Fragmented Nuclei (%)” value [10] of the same molecule?
**A.** 14%

**Q.** What about the “Population Healthy Nuclei (%)” value [10] of the same molecule?
**A.** 76%

**Q.** And the “Population Membrane Permeable-Phenotype (%)” value [10]?
**A.** 5%

**Q.** And the “Population Pyknosed Nuclei (%)” value [10]?
**A.** 8%

**Q.** And the “Population Tubulin-Different-Phenotype (%)” value [10]?
**A.** 0%

**Q.** And the “Total Cell Count” value [10]?
**A.** 230

**Q.** What about the “Population Apoptotic (%)” value [11] of the same molecule?
**A.** 83%

**Q.** What about the “Population Fragmented Nuclei (%)” value [11] of the same molecule?
**A.** 17%

**Q.** And the “Population Healthy Nuclei (%)” value [11]?
**A.** 68%

**Q.** What about the “Population Hoechst High Intensity Objects (%)” value [11] of the same molecule?
**A.** 2%

**Q.** And the “Population Membrane Permeable-Phenotype (%)” value [11]?
**A.** 8%

**Q.** What about the “Population Mitochondria Different-Phenotype (%)” value [11] of the same molecule?
**A.** 6%

**Q.** What about the “Population Mitotic Cells (%)” value [11] of the same molecule?
**A.** 16%

**Q.** And the “Population Normal (%)” value [11]?
**A.** 97%

**Q.** And the “Population Pyknosed Nuclei (%)” value [11]?
**A.** 13%

**Q.** And the “Population Tubulin-Different-Phenotype (%)” value [11]?
**A.** 4%

**Q.** What about the “Total Cell Count” value [11] of the same molecule?
**A.** 456

**Q.** What about the “Population Fragmented Nuclei (%)” value [12] of the same molecule?
**A.** 27%

**Q.** What about the “Population Healthy Nuclei (%)” value [12] of the same molecule?
**A.** 64%

**Q.** And the “Population Hoechst High Intensity Objects (%)” value [12]?
**A.** 5%

**Q.** And the “Population Membrane Permeable-Phenotype (%)” value [12]?
**A.** 10%

**Q.** And the “Population Mitochondria Different-Phenotype (%)” value [12]?
**A.** 5%

**Q.** And the “Population Normal (%)” value [12]?
**A.** 94%

**Q.** And the “Population Pyknosed Nuclei (%)” value [12]?
**A.** 8%

**Q.** What about the “Population Tubulin-Different-Phenotype (%)” value [12] of the same molecule?
**A.** 5%

**Q.** What about the “Total Cell Count” value [12] of the same molecule?
**A.** 231
